Values belong to the molecule of their own block, whether it stands above or below them. Square brackets hold non-standard residues; d marks the D form. Ends that are not written are not given here. Peptide text beside a SMILES is read from it. * marks the point of attachment. DON = [N-]=[N+]=CC(=O)CC[C@H](N)C(=O)O; Cbz = O=C(OCc1ccccc1)*
Tests used:
CFTR (Caco‐2 cells) = assay: Ussing chamber, CFTR-dependent Cl- secretion in Caco-2 cells; assay type: cell-based, human; details: for Effect on forskolin-inducible chloride current: Caco-2 or T84, 3 h, peptides 20 μg/ml, PT gliadin 500 μg/ml
Procedure, shortened: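 Caco-2 or T84 monolayers grown on 0.4-μm Transwells to 800–1,200 Ω cm2, then mounted in Ussing chambers. Ringer both sides, 37°C, gassed with 95% O2/5% CO2. Cells pretreated 3 h with peptides (20 μg/ml) or PT gliadin (500 μg/ml), or given bath peptides (100 μM, 3–5 min) after 100 μM amiloride. VX-770 10 μM for 5 min. Forskolin 20 μM; peak CFTRinh172-sensitive Isc.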

[1] = system: recombinant human NBD1 (rhNBD1); assay: Surface plasmon resonance, rhNBD1; assay type: binding; details: CM5 chip, 20°C, HEPES pH 7.4, 2 mM ATP, 5 mM MgCl2; at least three independent experiments
Procedure, shortened: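 NBD1 was recombinant human residues 389–678, immobilised by amine coupling to 2000 RU; a blank flow cell served as reference. Running buffer also contained 150 mM NaCl, 0.05% Tween-20 and 1 mM DTT, at a flow of 20 μl/min. Each run used three start-up buffer injections, a zero control, then a concentration series of peptide analyte.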

[2] = system: CFTR (Caco-2 and T84 cells); assay: Iodide efflux by SPQ in intestinal epithelial cells; assay type: cell-based, human; details: forskolin stimulation, 20 μg/ml 3 h, n = 3
TG2 and NBD1 = assay: Blue native PAGE, peptide with TG2 and rhNBD1; assay type: binding, human; details: Ca2+-activated TG2, biotinylated peptide
Procedure, shortened: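 Recombinant proteins and the indicated peptides were pre-incubated together at 4°C for 30 min in buffer. Samples were then run under native conditions to preserve peptide/protein complexes.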

enterocytes / T cells = details: ref Maiuri et al, 2003; Meresse et al, 2009; Barone et al, 2014; cited from earlier work
celiac PBMC = assay: Caco-2 / celiac PBMC bidimensional co-culture, cytokine release; assay type: cell-based, human; details: lower compartment, celiac vs control PBMC
TG2 = TG2 activity and TG2-catalysed crosslinking in Caco-2 cells; assay type: cell-based, human; details: Caco-2, Z-DON or TG2 siRNA
TG2 and CFTR = assay: Co-immunoprecipitation of TG2 and CFTR, Caco-2 cells; assay type: cell-based, human; details: Caco-2, pre-treatment
CFTR = assay: Co-immunoprecipitation of CFTR with biotinylated peptide, Caco-2 cells; assay type: binding, human; details: Caco-2, biotinylated peptide, 1 h
NBD1 = NBD1 (Homo sapiens, UniProt P13569, F429S/F494N/Q637R); assay: NBD1 ATPase activity; assay type: biochemical
Caco‐2 and T84 cells = assay: Cell viability of Caco-2 / T84 cells; assay type: cell-based, human; details: 3 h
[3] = target: wild‐type human NBD1[389–673], without any solubilizing mutations (human, UniProt P13569-1 389-673); assay: native gel or EMSA
Chain of wild‐type human NBD1[389–673], without any solubilizing mutations (P13569 389-673, change not shown): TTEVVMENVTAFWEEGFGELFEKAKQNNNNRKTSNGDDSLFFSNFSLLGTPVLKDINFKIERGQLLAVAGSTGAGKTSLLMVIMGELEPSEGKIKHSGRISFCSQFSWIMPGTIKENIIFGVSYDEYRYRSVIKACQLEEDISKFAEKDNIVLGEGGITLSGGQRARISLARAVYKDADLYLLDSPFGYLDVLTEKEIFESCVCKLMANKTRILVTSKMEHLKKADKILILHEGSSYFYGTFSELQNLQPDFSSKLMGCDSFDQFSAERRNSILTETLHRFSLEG

Chain of NBD1 (P13569 389-678 F429S/F494N/Q637R): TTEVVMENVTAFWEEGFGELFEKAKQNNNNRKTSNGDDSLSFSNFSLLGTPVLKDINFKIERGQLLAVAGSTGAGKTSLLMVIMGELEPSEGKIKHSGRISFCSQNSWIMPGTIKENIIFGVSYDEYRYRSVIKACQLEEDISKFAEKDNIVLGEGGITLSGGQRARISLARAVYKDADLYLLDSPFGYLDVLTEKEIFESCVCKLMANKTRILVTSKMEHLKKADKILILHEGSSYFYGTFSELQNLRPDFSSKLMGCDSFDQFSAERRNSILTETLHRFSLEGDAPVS

SPR binding to rhNBD1 [1]: failed to induce any signal | Binding to TG2 and complex formation with NBD1 (TG2 and NBD1): but not P57–68
Molecule: QLQPFPQPQLPY [P57–68]
Effect on forskolin-inducible chloride current (CFTR (Caco‐2 cells)): but not P57–68, P33‐mer or PGAV | Effect on rate of iodide efflux [2]: not by P57–68 or PGAV | Enterocyte stress / T cell activation (enterocytes / T cells): activating T cells in the absence of any toxic effect on epithelial cells | IFN-γ production (celiac PBMC): but not the P57–68 or P31–43 alone

Molecule: COC(=O)[C@H](CC(C)C)NC(=O)[C@@H]1CCCN1C(=O)[C@@H](NC(=O)[C@H](CCC(=O)C=[N+]=[N-])NC(=O)OCc1ccccc1)C(C)C [Z‐DON] (Cbz-[DON]VPL-OMe)
Inhibition of P31–43-induced glutamine-lysine bonds in CFTR immunoprecipitates (TG2): undetectable | Prevention of P31–43-induced TG2–CFTR interaction (TG2 and CFTR): prevented

Molecule: GAVAAVGVVAGA [PGAV]
Effect on forskolin-inducible chloride current (CFTR (Caco‐2 cells)): but not P57–68, P33‐mer or PGAV | Effect on rate of iodide efflux [2]: not by P57–68 or PGAV

Molecule: LGQAAPFPPAAPY [4QA]
Inhibition of CFTR function by modified peptide (CFTR (Caco‐2 cells); Caco-2, 1 h): largely unable to inhibit CFTR function | SPR binding to rhNBD1 [1]: strongly reduced as compared to unmutated P31–43 | Co-immunoprecipitation with CFTR (CFTR): marginal interaction with CFTR protein

Molecule: CC(=O)OCOC(=O)CN(CC(=O)OCOC(C)=O)c1ccccc1OCCOc1ccccc1N(CC(=O)OCOC(C)=O)CC(=O)OCOC(C)=O [BAPTA‐AM]
Prevention of P31–43-induced TG2–CFTR interaction (TG2 and CFTR): prevented

Molecule: LQLQPFPQPQLPY PQPQLPYPQPQLPYPQPQPF [P33‐mer]
Effect on forskolin-inducible chloride current (CFTR (Caco‐2 cells)): but not P57–68, P33‐mer or PGAV

Molecule: LGQQQPFPPQQPY-NH2 [P31–43, LGQQQPFPPQQPY]
IC50 (NBD1): 55.1 µM | Effect on cell viability (Caco‐2 and T84 cells): did not affect cell viability

binding result [3]: binds
Molecule: LGQQQPFPPQQPY (also: biotin tag, position not given here) [biotinylated P31–43]
